Compound activity from PubChem BioAssay.
SENP1 FRET inh – inhibitors of human SENP1 SUMO protease catalytic domain; Q9P0U3; recombinant SENP1 catalytic domain, CyPet-SUMO1-YPet FRET cleavage; inhibition, % at 10 µM; actives 0.21% (n = 360,000);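 active = inhibition at least 30% at 10 µM, raw YFP signal under a set limit, fluorescence ratio 0.5 to 1.5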;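 also: 0% = enzyme with DMSO and 100% = no enzyme wells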
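Assay system: hSENP1 catalytic domain, recombinant. Amount: SENP1 enzyme, 20 pM final. Schedule: 50 min reaction, RT, dark. Technique: FRET, CFP and YFP emission. Control set: no-enzyme wells low, DMSO-plus-enzyme wells high control.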
CSN inh – CSN deneddylation inhibition | Purified CSN, SCF-Nedd8-OG deneddylation, fluorescence polarization | inhibition, % at 12.5 µM | actives 0.38% (n = 360,000) | AID 651999;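 active = pattern-corrected inhibition above about 35%, with an unprinted fluorescence ratio check between 0.5 and 1.5, limit read from the data, passing the limit was not always enough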;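 also: 0% = enzyme with substrate and 100% = substrate without enzyme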
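Assay system: Purified human Csn5 enzyme expressed in HEK293T cells | Amount: Enzyme 0.24 nM | Measured by: Fluorescence polarization readout | Medium: Tris/NaCl/DTT buffer, pH 7.5 | Compound dosing: One concentration, 12.5 µM, 0.25% DMSO | Times: 90 min incubation of compound, enzyme and substrate at room temperature | Control set: no-enzyme wells high, enzyme-with-substrate wells low | Read-out: % inhibition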
HNF4A DNA FP – change in binding of human HNF4 alpha to DNA | P41235 | HNF4a-FITC DNA binding, fluorescence polarization, 1 h | activity change, % at 10 µM | actives 0.3% (n = 360,000); in the data active = activity change above about 30%, passing the limit was not always enough
Target sequence (P41235 whole entry, looked up): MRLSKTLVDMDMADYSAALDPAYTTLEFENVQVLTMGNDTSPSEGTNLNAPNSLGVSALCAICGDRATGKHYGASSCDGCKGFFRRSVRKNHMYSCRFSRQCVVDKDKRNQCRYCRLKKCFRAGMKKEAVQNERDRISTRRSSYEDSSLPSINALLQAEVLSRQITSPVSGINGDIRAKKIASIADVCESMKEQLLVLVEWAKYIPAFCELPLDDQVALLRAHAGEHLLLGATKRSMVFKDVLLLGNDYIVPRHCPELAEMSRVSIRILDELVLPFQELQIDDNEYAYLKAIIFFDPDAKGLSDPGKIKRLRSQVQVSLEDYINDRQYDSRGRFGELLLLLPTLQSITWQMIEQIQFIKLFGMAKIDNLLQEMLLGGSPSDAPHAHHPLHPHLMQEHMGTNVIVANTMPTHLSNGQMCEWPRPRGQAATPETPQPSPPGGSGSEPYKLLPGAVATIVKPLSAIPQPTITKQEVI
TPT1 inh – C. albicans TPT1 enzyme inhibition | recombinant caTPT1, FP RNA substrate dephosphorylation | inhibition, % at 5 µM | actives 0.81% (n = 300,000);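 active = inhibition above the mean of all tested compounds plus 3 SD, set per screening campaign, cut at about 24% in these data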;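 also: plate controls were DMSO alone for no effect and ferristatin control at 100 nM for full effect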
Rpn11 inh – inhibitors of human proteasome Rpn11 | inhibition, % at 20 µM | actives 0.59% (n = 360,000) | AID 588493 | human 26S proteasome, Ub4-pepOG fluorescence polarization; 20S core pre-blocked with epoxomicin | O00487;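 active = inhibition at 20 µM, scaled to each plate's controls, above about 33%, limit read from the data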
ATG4B inh – blocks human ATG4B protease cleavage of LC3 substrate | ATG4B cleavage of LC3-PLA2, NBD-HPC fluorescence, 1 h | actives 0.51% (n = 340,000) | inhibition, % at 8.33 µM; in the data active = inhibition above about 40%
* = called active by the depositor. In the library only some 2% were active in any assay of this set; here they are far more common.

Screening CN1/C(=C/C=C/c2n(C)c3cc([N+](=O)[O-])c([N+](=O)[O-])cc3[n+]2C)C(C)(C)c2ccccc21 returned SENP1 FRET inh -27, CSN inh 11, HNF4A DNA FP 95* and Rpn11 inh 15.
`CCOc1ccc(NS(=O)(=O)c2cnc(Cl)c(Cl)c2)cc1` gave SENP1 FRET inh 0, CSN inh -1, HNF4A DNA FP -1, TPT1 inh -3, Rpn11 inh -1 and ATG4B inh 9.
For CN1CCN([C@@H]2CS(=O)(=O)N[C@H]2COCc2ccccc2)CC1 the results were SENP1 FRET inh -1, CSN inh -1, HNF4A DNA FP -3 and Rpn11 inh -7.
For C[C@@H]1CN([C@H](C)CO)C(=O)CCCn2cc(nn2)CO[C@H]1CN(C)C(=O)Cc1ccccc1 the results were SENP1 FRET inh 1, CSN inh -1, HNF4A DNA FP -2 and Rpn11 inh -7.
Screening c1ccc(CN2CCN(CCCNc3ccc4nnc(-c5ccccc5)n4n3)CC2)cc1 returned SENP1 FRET inh -8, CSN inh 5, HNF4A DNA FP -2, TPT1 inh -2, Rpn11 inh 0 and ATG4B inh -22.
Screening CCS(=O)(=O)c1nc(S(=O)(=O)c2ccc(C)cc2)c(NCCCN2CCCC2=O)s1 returned SENP1 FRET inh 1, CSN inh 2, HNF4A DNA FP -2, TPT1 inh 2, Rpn11 inh -3 and ATG4B inh 5.
`CCc1nc(SCC(=O)N2c3ccccc3CC2C)c2c(C)c(C)sc2n1` (stereo not given) gave SENP1 FRET inh -3, CSN inh 1, HNF4A DNA FP 1, TPT1 inh 1, Rpn11 inh -3 and ATG4B inh 83*.
Screening CCCCCCCCN1C(=O)[C@H](CC(=O)NCCc2ccccc2OC)C[C@@]2(C(=O)OCC)CCCC=C12 returned SENP1 FRET inh -3, CSN inh -5 and HNF4A DNA FP -4.
For O=C(COc1ccccc1)N[C@@H]1c2ccccc2CC[C@@H]1OCc1ccccc1 the results were SENP1 FRET inh -1, CSN inh 1, HNF4A DNA FP 1, Rpn11 inh -4 and ATG4B inh 7.
`COC(=O)c1ccccc1S(=O)(=O)NNC(=O)C12CC3CC(CC(C3)C1)C2` gave SENP1 FRET inh 2, CSN inh 2, HNF4A DNA FP 1, Rpn11 inh 3 and ATG4B inh 0.
For Cc1ccc(C(=O)NNC(=O)CSc2nnc3c(n2)[nH]c2ccc(F)cc23)cc1 the results were SENP1 FRET inh -17, CSN inh 43*, HNF4A DNA FP -10, TPT1 inh -1, Rpn11 inh 10 and ATG4B inh 0.
`Cc1snc(SCc2cccc(Cl)c2)c1C#N` gave SENP1 FRET inh 1, CSN inh -2, HNF4A DNA FP 0, TPT1 inh -2, Rpn11 inh -1 and ATG4B inh 12.
Screening Cc1ccc(CNc2ccc3nnc(-c4ccccc4)n3n2)cc1 returned SENP1 FRET inh 0, CSN inh 38*, HNF4A DNA FP 3, TPT1 inh -1, Rpn11 inh 4 and ATG4B inh -6.
Screening CCOc1ccc(C(C)C)cc1S(=O)(=O)n1ccnc1C returned SENP1 FRET inh 0, CSN inh 73*, HNF4A DNA FP 1, TPT1 inh -5, Rpn11 inh 4 and ATG4B inh -5.
`Cc1cc2c(cc1C)NC(CC(=O)NCc1ccccc1)C(=O)N2` (stereo not given) gave SENP1 FRET inh -56, CSN inh 1, HNF4A DNA FP 21, TPT1 inh 12, Rpn11 inh 53* and ATG4B inh -6.
O=C(O)CSc1nnc(COc2ccccc2)n1-c1ccccc1 was read as SENP1 FRET inh 1, CSN inh 4, HNF4A DNA FP -1, TPT1 inh -1, Rpn11 inh 2 and ATG4B inh 1.
Screening Cn1nnnc1Sc1ncnc2scc(-c3ccc(F)cc3)c12 returned SENP1 FRET inh -54, CSN inh 10, HNF4A DNA FP 21, TPT1 inh 24, Rpn11 inh 49* and ATG4B inh -5.
